RAD54 branch – inhibitors of human RAD54 branch migration, primary screen, biochemical, fluorescence, single point | DNA repair and recombination protein RAD54-like (Homo sapiens), Q92698 | RAD54 Holliday junction branch migration, FAM/BHQ fluorescence | inhibition, % at 10.4 µM | 0.14% of 360,000 active | AID 602329, 2012;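 active = mean normalized replicate activity at least 40 and at least half of replicates scoring 40 or more; inconclusive = only one of the two criteria met; inactive = mean below 40 and under half of replicates reaching 40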;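 note: 0% = median of neutral control wells and 100% = median of positive control wells; inhibitors cause a drop in the FAM fluorescence signal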
Neddylation inh – inhibitors of cullin neddylation, primary screen, biochemical, TR-FRET, uHTS, NAE and Ubc12. NEDD8-conjugating enzyme Ubc12 (Homo sapiens) + NEDD8-activating enzyme E1 regulatory …. calls only at 25 µM. 0.58% of 360,000 active. AID 651699, 2012; in the data active = inhibition above about 36%
RAD52 inh – RAD52 DNA annealing inhibitors, primary screen, biochemical, FRET, single point, set 2 | DNA repair protein RAD52 homolog (Homo sapiens), P43351 | recombinant RAD52 DNA annealing, FRET fluorescence | inhibition, % at 18.7 µM | 0.46% of 360,000 active;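 active = every replicate showing at least 50% inhibition; inconclusive = mean inhibition at least 50% but not in every replicate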
UBC13 polyUb – UBC13 polyubiquitin chain formation inhibitors, primary screen, biochemical, TR-FRET, uHTS; 0.47% of 330,000 active; AID 485273, 2010; inhibition, % at 20 µM; in the data active = inhibition above about 45%, passing the limit was not always enough; inconclusive = no clear call, values can overlap the other calls
Apaf1 inhib – inhibitors of human Apaf-1 apoptosome, primary screen, biochemical, DEVD-Rh110 fluorescence, uHTS. Apoptotic protease-activating factor 1 (Homo sapiens), O14727. reconstituted apoptosome caspase-3 activity. inhibition, % at 20 µM. 0.71% of 330,000 active. AID 489030, 2010; active = inhibition of at least 40% at 20 µM;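 note: plate controls were DMSO wells for no effect and DEVD-CHO caspase inhibitor wells for full effect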
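Material: biochemical Apaf-1 apoptosome reconstitution. Medium: Hepes buffer, pH 7.5. Also added: cytochrome c activation, bis-DEVD rhodamine 110 substrate. Timing: 30 min compound preincubation, 50 min activation, room temperature. Measured by: rhodamine 110 fluorescence at Ex 480/Em 540 nm.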
FID counter – compounds displacing fluorescent DNA intercalator, primary screen, artefact control for HCV NS3 helicase inhibitor project, biochemical, FID fluorescence | DNA fluorescent intercalator displacement | inhibition, % at 7.9 µM | 0.17% of 290,000 active; in the data active = inhibition above about 37%;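 note: 0% = vehicle and 100% = reference compound; higher means more ethidium bromide displaced from hairpin DNA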
Casp3 counter – CASP3 inhibitor validation, counterassay for project on UBE2N polyubiquitination blockers, biochemical, one dose; shares compounds with UBC13 polyUb; Recombinant caspase-3, Caspase-Glo 3/7 luminescence, 60 min; inhibition, % at 20 µM; 4% of 1,400 active; AID 488856, 2010;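 active = mean inhibition across replicates above about 26%, limit read from the data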;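 note: plate controls were DMSO with caspase-3 for no effect and DMSO wells lacking enzyme for full effect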
UBC13 confirm – UBC13 polyubiquitination inhibitors, single-point retest, confirmation, biochemical, TR-FRET, single concentration. shares compounds with UBC13 polyUb. inhibition, % at 10 µM. 68% of 1,400 active; in the data active = inhibition above about 45%; inconclusive = no clear call, values can overlap the other calls
Numbers without * were called inactive; i = inactive; ? = inconclusive; nt = no result given; + = active, no number. Hits are enriched below; roughly 1.6% of the tested compounds scored in any of these assays.

SMILES	RAD54 branch	Neddylation inh	RAD52 inh	UBC13 polyUb	Apaf1 inhib	FID counter	Casp3 counter	UBC13 confirm
C#CCOCCOCCOCCNc1nc(N2CCN(C(=O)CCCCCCCCCCNC(=O)Cn3cc(CCCCCN)nn3)CC2)nc(N2CCN(C(=O)CCCCCCCCCCNC(=O)[C@H](CO)n3cc(CCCCCN)nn3)CC2)n1	?	i	nt	116.9*	62.9*	nt	nt	nt
CN1CCN(CCCNC(=O)c2cn(C3CCCCC3)c(=O)c3c2c2ccccc2n3C)CC1	3.4	i	nt	64.4*	-1.9	15.8	-3.8	63.5*
CO[C@@H]1CC[C@H]2CCN(C)C(=O)C[C@H](c3ccccc3)CN(C)C(=O)c3cc(C#N)ccc3OC[C@@H]1O2	-5.1	nt	4.9	nt	nt	nt	nt	nt
Cc1sc2nc(SCC(=O)NCc3ccco3)n(C)c(=O)c2c1C	nt	i	nt	-7.7	2.9	-6.2	nt	nt
COc1cc2[nH]c(=S)nc(Nc3ccc(NC(C)=O)cc3)c2cc1OC	nt	i	-4.6	46.3*	-10.9	-2.8	3.8	47.8*
O=C(CSc1ccccc1C(=O)NCCCN1CCCC1=O)NCc1ccco1	4.2	i	nt	50.0*	-7.7	-7.2	-0.4	3.5
CC(C)OC(=O)c1c(NC(=O)c2ccco2)sc2c1CCCCC2	-7.0	nt	nt	11.7	19.4	-9.6	nt	nt
Cc1noc(C)c1NC(=O)N(C)C[C@H]1Oc2c(NC(=O)Nc3ccc(C(F)(F)F)cc3)cccc2C(=O)N([C@@H](C)CO)C[C@H]1C	?	nt	0.9	nt	nt	nt	nt	nt
O=C(CSc1nc2ccsc2c(=O)n1Cc1ccc(C(=O)O)cc1)NCC1CCCO1 (stereo not given)	2.2	i	-12.2	69.1*	3.8	-14.1	-4.1	76.6*
Cc1ccn2cc(-c3ccc(NS(=O)(=O)c4ccccc4)cc3)nc2c1	-0.7	i	-5.0	0.7	11.6	-8.0	nt	nt
COc1cccc(NC(=O)N[C@@H]2CC[C@@H](CC(=O)Nc3ccccc3)O[C@@H]2CO)c1	3.4	nt	5.2	nt	nt	nt	nt	nt
COc1ccc(-c2c(-c3ccc(C#N)cc3)oc(=O)c3cc(OC)c(OC)cc23)cc1	-5.1	i	-5.1	45.4*	11.0	nt	-0.4	24.4
CN1C[C@@H](O)COC[C@@H]2O[C@@H](CC(=O)N3CCN(c4ccccc4)CC3)CC[C@H]21	2.1	nt	-15.0	nt	nt	nt	nt	nt
NC(=O)c1nsc(C(=O)N(c2cccc(F)c2)C(C(=O)NC2CCCC2)c2ccco2)c1N (stereo not given)	-8.0	i	-9.1	53.0*	2.0	-16.9	-0.9	33.2
COc1ccc(NC(=O)N2CCCCN3[C@@H](CO)[C@H](c4ccc(-c5ccccc5F)cc4)[C@@H]3C2)cc1	3.8	nt	60.0*	nt	nt	nt	nt	nt
Cc1cccc(C(=O)N2CCN(c3ccc(N4CCOCC4)nn3)CC2)c1	nt	nt	-8.1	28.5	-19.6	-17.8	nt	nt
COc1ccc2oc(C(=O)OCC(=O)N(C)c3ccccc3)c(C)c2c1	1.9	+	-14.3	9.9	15.6	nt	nt	nt
CCN1CCN(C(=O)c2cc3c(s2)-c2c(C)cccc2OC3)CC1	3.3	i	nt	79.5*	1.1	4.7	53.5*	75.7*
